In brackets after ≈: the same amount, converted by molar mass.
Columns and labels:
Escherichia coli = experiment: Antibacterial activity against Escherichia coli W3110 after 18 to 24 hrs by CLSI broth microdilution method; assay type: functional
Streptococcus pneumoniae = experiment: Antibacterial activity against penicillin-susceptible Streptococcus pneumoniae D39 after 18 to 24 hrs by CLSI broth microdilution method; assay type: functional
Staphylococcus aureus [1] = experiment: Antibacterial activity against methicillin-susceptible Staphylococcus aureus after 18 to 24 hrs by CLSI broth microdilution method; assay type: functional
Pseudomonas aeruginosa = experiment: Antibacterial activity against Pseudomonas aeruginosa PAO1 after 18 to 24 hrs by CLSI broth microdilution method; assay type: functional
[2] = Fraction unbound in human plasma at 10 uM by equilibrium dialysis method; assay type: ADME, cell-free
In short: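 Equilibrium dialysis. Compound at 10 μM in the plasma (donor) chamber against phosphate buffer, rotated at 37 °C for 16 h. Drug in the plasma and buffer samples quantified by LC-MS/MS after methanol protein precipitation with internal standard. Standard curve 10 nM to 10 μM.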

[3] = Inhibition of Escherichia coli DNA topoisomerase 4 subunit ParC/DNA topoisomerase 4 subunit ParE ATPase activity after 24 hrs by malachite green staining-based colorimetric assay
[4] = target: Voltage-gated inwardly rectifying potassium channel KCNH2 (Homo sapiens, UniProt Q12809); experiment: Inhibition of human ERG by Ionworks assay
Sequence of Voltage-gated inwardly rectifying potassium channel KCNH2 (Q12809 whole entry): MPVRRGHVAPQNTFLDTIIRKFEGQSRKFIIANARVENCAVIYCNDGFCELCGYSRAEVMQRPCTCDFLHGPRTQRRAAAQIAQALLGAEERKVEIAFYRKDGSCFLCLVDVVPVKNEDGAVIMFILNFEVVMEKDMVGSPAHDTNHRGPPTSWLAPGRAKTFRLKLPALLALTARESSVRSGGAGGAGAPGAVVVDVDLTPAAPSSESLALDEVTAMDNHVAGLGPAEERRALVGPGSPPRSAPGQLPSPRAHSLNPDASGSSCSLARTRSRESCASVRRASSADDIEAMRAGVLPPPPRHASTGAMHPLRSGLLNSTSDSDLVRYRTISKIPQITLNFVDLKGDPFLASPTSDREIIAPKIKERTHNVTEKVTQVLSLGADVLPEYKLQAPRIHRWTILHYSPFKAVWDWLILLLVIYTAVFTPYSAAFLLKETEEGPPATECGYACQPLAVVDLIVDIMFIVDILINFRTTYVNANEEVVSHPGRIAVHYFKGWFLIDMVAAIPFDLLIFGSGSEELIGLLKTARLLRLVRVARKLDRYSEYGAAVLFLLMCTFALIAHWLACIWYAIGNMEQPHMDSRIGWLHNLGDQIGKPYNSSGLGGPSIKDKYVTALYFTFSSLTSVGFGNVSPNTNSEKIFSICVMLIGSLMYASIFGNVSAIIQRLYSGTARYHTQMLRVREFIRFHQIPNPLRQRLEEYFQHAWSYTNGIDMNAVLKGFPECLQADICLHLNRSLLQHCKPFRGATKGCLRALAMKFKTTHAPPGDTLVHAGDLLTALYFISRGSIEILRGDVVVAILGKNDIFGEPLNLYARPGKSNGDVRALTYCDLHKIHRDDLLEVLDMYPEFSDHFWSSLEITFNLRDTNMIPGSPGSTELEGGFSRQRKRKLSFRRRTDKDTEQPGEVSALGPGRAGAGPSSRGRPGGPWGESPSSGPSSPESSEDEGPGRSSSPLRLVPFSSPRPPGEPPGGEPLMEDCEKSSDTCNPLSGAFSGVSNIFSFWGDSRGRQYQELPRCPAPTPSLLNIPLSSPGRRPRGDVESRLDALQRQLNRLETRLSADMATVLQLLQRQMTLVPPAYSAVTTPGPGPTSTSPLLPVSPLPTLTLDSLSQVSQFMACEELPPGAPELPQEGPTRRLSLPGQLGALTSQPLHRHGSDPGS

[5] = Octanol-phosphate buffer partition coefficient, log D of the compound at pH 7.4 by shake flask method; assay type: physicochemical
In short: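 Shake-flask partition between n-octanol and 10 mM phosphate buffer at pH 7.4. Shaken 1 h at 1200 rpm to reach equilibrium. Phases analysed by LC/UV, with MS for mass confirmation.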

[6] = Dissociation constant, pKa of the compound by pH metric assay; assay type: physicochemical
In short: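 pH-metric titration on an automated titrator, run in triplicate. Accuracy about 0.02 log units.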

Staphylococcus aureus [7] = experiment: Antibacterial activity against vancomycin-resistant Staphylococcus aureus ARC 3186 after 18 to 24 hrs by CLSI broth microdilution method; assay type: functional
In short: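 CLSI broth microdilution in Mueller Hinton Broth 2. Inocula prepared from blood agar plates grown at 35 °C for 18–24 h. Compound in DMSO, 2% DMSO final, 11 doubling dilutions from 64 to 0.06 μg/mL. Plates read at 620 nm.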

Structure (SMILES)	MIC (Escherichia coli)	MIC (Streptococcus pneumoniae)	MIC (Staphylococcus aureus [1])	MIC (Pseudomonas aeruginosa)	fraction unbound at 10 µM [2]	IC50 [3]	IC50 [4]	logD [5]	pKa [6]	MIC (Staphylococcus aureus [7])
COc1ccc2ncc(=O)n(CCN3CC[C@H](NCc4ccc5c(n4)NC(=O)CO5)[C@H](F)C3)c2c1	0.5 µg/mL (≈ 1.04 µM)	0.13 µg/mL (≈ 0.269 µM)	0.03 µg/mL (≈ 0.0622 µM)	8 µg/mL (≈ 16.6 µM)	–	–	–	–	–	–
N#Cc1ccc2ccc(=O)n(CCN3CC[C@H](NCc4cc5c(cn4)OCCO5)[C@H](O)C3)c2c1	1 µg/mL (≈ 2.17 µM)	–	0.06 µg/mL (≈ 0.13 µM)	> 8 µg/mL	0.19	25 nM	156000 nM	0.46	8	–
N#Cc1ccc2ccc(=O)n(CCN3CC[C@@H](NCc4cc5c(cn4)OCCO5)[C@@H](O)C3)c2c1	1 µg/mL (≈ 2.17 µM)	–	0.06 µg/mL (≈ 0.13 µM)	> 8 µg/mL	0.24	41 nM	117000 nM	0.45	–	–
N#Cc1ccc2ccc(=O)n(CCN3CC[C@H](NCc4ccc5c(n4)NC(=O)CO5)[C@H](O)C3)c2c1	0.5 µg/mL (≈ 1.05 µM)	–	0.25 µg/mL (≈ 0.527 µM)	2 µg/mL (≈ 4.21 µM)	0.21	17 nM	–	0.11	–	–
N#Cc1ccc2ccc(=O)n(CCN3CC[C@@H](NCc4ccc5c(n4)NC(=O)CO5)[C@@H](O)C3)c2c1	0.5 µg/mL (≈ 1.05 µM)	–	0.5 µg/mL (≈ 1.05 µM)	2 µg/mL (≈ 4.21 µM)	0.18	15 nM	–	0.1	–	–
COc1ccc2ncc(=O)n(CCN3CC[C@H](NCc4cc5c(cn4)OCCO5)[C@H](O)C3)c2c1	0.5 µg/mL (≈ 1.07 µM)	–	0.03 µg/mL (≈ 0.0642 µM)	8 µg/mL (≈ 17.1 µM)	0.19	5 nM	–	–	–	–
COc1ccc2ncc(=O)n(CCN3CC[C@@H](NCc4cc5c(cn4)OCCO5)[C@@H](O)C3)c2c1	1 µg/mL (≈ 2.14 µM)	–	0.06 µg/mL (≈ 0.128 µM)	> 8 µg/mL	0.14	6 nM	–	–	7.97	–
COc1ccc2ncc(=O)n(CCN3CC[C@H](NCc4ccc5c(n4)NC(=O)CO5)[C@H](O)C3)c2c1	0.25 µg/mL (≈ 0.52 µM)	–	0.06 µg/mL (≈ 0.125 µM)	2 µg/mL (≈ 4.16 µM)	0.14	17 nM	172000 nM	0.39	–	–
COc1ccc2ncc(=O)n(CCN3CC[C@@H](NCc4ccc5c(n4)NC(=O)CO5)[C@@H](O)C3)c2c1	0.25 µg/mL (≈ 0.52 µM)	–	0.13 µg/mL (≈ 0.271 µM)	2 µg/mL (≈ 4.16 µM)	0.05	23 nM	152000 nM	0.37	–	–
CO[C@H]1CN(CCn2c(=O)ccc3ccc(C#N)cc32)CC[C@H]1NCc1cc2c(cn1)OCCO2	4 µg/mL (≈ 8.41 µM)	0.13 µg/mL (≈ 0.273 µM)	0.13 µg/mL (≈ 0.273 µM)	> 8 µg/mL	0.54	55 nM	174000 nM	0.63	7.99	–
CO[C@H]1CN(CCn2c(=O)ccc3ccc(C#N)cc32)CC[C@H]1NCc1ccc2c(n1)NC(=O)CO2	1 µg/mL (≈ 2.05 µM)	0.5 µg/mL (≈ 1.02 µM)	0.13 µg/mL (≈ 0.266 µM)	8 µg/mL (≈ 16.4 µM)	0.5	28 nM	–	0.32	–	–
COc1ccc2ncc(=O)n(CCN3CC[C@@H](NCc4cc5c(cn4)OCCO5)[C@@H](OC)C3)c2c1	4 µg/mL (≈ 8.31 µM)	0.13 µg/mL (≈ 0.27 µM)	0.06 µg/mL (≈ 0.125 µM)	> 8 µg/mL	0.33	76 nM	75000 nM	0.9	8.01	–
COc1ccc2ncc(=O)n(CCN3CC[C@@H](NCc4ccc5c(n4)NC(=O)CO5)[C@@H](OC)C3)c2c1	1 µg/mL (≈ 2.02 µM)	0.25 µg/mL (≈ 0.506 µM)	0.06 µg/mL (≈ 0.121 µM)	4 µg/mL (≈ 8.09 µM)	0.28	76 nM	88000 nM	–	8.17	–
COc1ccc2ncc(=O)n(CCN3CC[C@@H](NCc4ccc5c(n4)NC(=O)CO5)[C@@H](F)C3)c2c1	0.5 µg/mL (≈ 1.04 µM)	0.13 µg/mL (≈ 0.269 µM)	0.03 µg/mL (≈ 0.0622 µM)	8 µg/mL (≈ 16.6 µM)	0.25	–	–	0.83	–	–
CO[C@H]1CN(CCn2c(=O)ccc3ccc(C#N)cc32)CC[C@@H]1NCc1cc2c(cn1)OCCO2 (single isomer, unassigned; enantiomer 1)	8 µg/mL (≈ 16.8 µM)	0.5 µg/mL (≈ 1.05 µM)	0.25 µg/mL (≈ 0.526 µM)	> 8 µg/mL	0.13	96 nM	176000 nM	1.07	7.25	–
CO[C@@H]1CN(CCn2c(=O)ccc3ccc(C#N)cc32)CC[C@H]1NCc1ccc2c(n1)NC(=O)CO2 (single isomer, unassigned; enantiomer 1)	2 µg/mL (≈ 4.09 µM)	0.25 µg/mL (≈ 0.512 µM)	0.13 µg/mL (≈ 0.266 µM)	> 8 µg/mL	0.27	35 nM	–	0.81	7.53	–
COc1ccc2ncc(=O)n(CCN3CC[C@H](NCc4cc5c(cn4)OCCO5)[C@@H](OC)C3)c2c1 (single isomer, unassigned; enantiomer 1)	8 µg/mL (≈ 16.6 µM)	0.25 µg/mL (≈ 0.519 µM)	0.25 µg/mL (≈ 0.519 µM)	> 8 µg/mL	0.11	113 nM	93000 nM	1.27	7	–
COc1ccc2ncc(=O)n(CCN3CC[C@@H](NCc4ccc5c(n4)NC(=O)CO5)[C@H](OC)C3)c2c1 (single isomer, unassigned; enantiomer 1)	1 µg/mL (≈ 2.02 µM)	0.13 µg/mL (≈ 0.263 µM)	0.03 µg/mL (≈ 0.0607 µM)	8 µg/mL (≈ 16.2 µM)	0.18	45 nM	27000 nM	–	7.45	–
COc1ccc2ncc(=O)n(CCN3CC[C@H](NCc4ccc5c(n4)NC(=O)CO5)[C@@H](F)C3)c2c1 (single isomer, unassigned; enantiomer B)	0.5 µg/mL (≈ 1.04 µM)	0.06 µg/mL (≈ 0.124 µM)	< 0.01 µg/mL	4 µg/mL (≈ 8.29 µM)	0.04	< 9 nM	–	1.38	6.86	–
COc1ccc2ncc(=O)n(CCN3CC[C@@H](NCc4cc5c(cn4)OCCO5)[C@H](O)C3)c2c1 (single isomer, unassigned; enantiomer B)	2 µg/mL (≈ 4.28 µM)	0.06 µg/mL (≈ 0.128 µM)	0.06 µg/mL (≈ 0.128 µM)	> 8 µg/mL	0.18	3 nM	–	–	7.4	–
COc1ccc2ncc(=O)n(CCN3CC[C@H](NCc4cc5c(cn4)OCCO5)[C@@H](F)C3)c2c1 (single isomer, unassigned; enantiomer B)	8 µg/mL (≈ 17 µM)	0.13 µg/mL (≈ 0.277 µM)	0.06 µg/mL (≈ 0.128 µM)	> 8 µg/mL	0.09	26 nM	–	1.68	6.46	–
CN[C@H](CC(C)C)C(=O)N[C@H]1C(=O)N[C@@H](CC(N)=O)C(=O)N[C@H]2C(=O)N[C@H]3C(=O)N[C@H](C(=O)N[C@H](C(=O)O)c4cc(O)cc(O)c4-c4cc3ccc4O)[C@H](O)c3ccc(c(Cl)c3)Oc3cc2cc(c3O[C@@H]2O[C@H](CO)[C@@H](O)[C@H](O)[C@H]2O[C@H]2C[C@](C)(N)[C@H](O)[C@H](C)O2)Oc2ccc(cc2Cl)[C@H]1O [VANCOMYCIN]	–	–	–	–	–	–	–	–	–	> 64 µg/mL

— ChEMBL document CHEMBL2163267, “Novel N-linked aminopiperidine inhibitors of bacterial topoisomerase type II with reduced pK(a): antibacterial agents with an improved safety profile” (J Med Chem, 2012)
